Here are results for four compounds from ChEMBL document CHEMBL1134546, “Structure-based design, synthesis, and biological evaluation of conformationally restricted novel 2-alkylthio-6-[1-(2,6-difluorophenyl)alkyl]-3,4-dihydro-5-alkylpyrimidin-4(3H)-ones as non-nucleoside inhibitors of HIV-1 reverse transcriptase” (J Med Chem, 2001).

Where only a bound is given, the exact number is not on record here.

The test system of assay [1] is MT4. Put plainly: Anti-HIV-1 activity against WTIIIB HIV-1 strain in MT-4 cells. It counts as functional, cell-based. The conditions noted are these: Homo sapiens.
Assay [2] concerns MT4. The assay is described as follows: Anti-HIV-1 activity against Y181C HIV-1 strain in MT-4 cells. Format: functional, cell-based. Particulars: Homo sapiens.
The subject of assay [3] is Human immunodeficiency virus 1. Put plainly: Anti-HIV-1 activity determined as dose required to reduce p24 antigen levels. Format: functional.
Assay [4] has as its system Human immunodeficiency virus 1. The assay is described as follows: Effective concentration against HIV-1 induced cytopathogenicity in MT-4 cells. It counts as functional, organism-based, MT4. The conditions noted are these: Human immunodeficiency virus 1, MT4. The essentials:
(§1)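 MT-4 cells (1 × 10⁴/well) incubated with serial compound dilutions (200 mM DMSO stock diluted in medium), with or without HIV-1 IIIB (100 CCID₅₀/well), 4 days at 37 °C in RPMI 1640 with 10% FCS. Viable cells counted by MTT. CC₅₀ from mock-infected cells and EC₅₀ as 50% protection from virus-induced cytopathicity, run in parallel. Mean of at least two experiments.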

Assay [5] can be described thus: Y181C/WTIIIB ratio of the compound. Format: functional. The gist of the method: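 Fold resistance, given as the EC₅₀ against Y181C mutant HIV-1 divided by the EC₅₀ against wild-type IIIB. Each EC₅₀ is the dose giving 50% protection of MT-4 cells from virus-induced cytopathicity, read by MTT.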
Assay [6] has as its system MT4. Put plainly: CC50/EC50 ratio of the compound. Format: functional. The essentials:
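Selectivity index, calculated as CC₅₀/EC₅₀. Both values come from the parallel MTT readout in mock-infected and HIV-1 IIIB-infected MT-4 cells (4-day incubation at 37 °C).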

The target of assay [7] is Human immunodeficiency virus type 1 reverse transcriptase (Human immunodeficiency virus 1, UniProt Q72547). The assay is described as follows: Inhibitory activity against HIV-1 recombinant reverse transcriptase.
Assay [8] deals with MT4. The assay is described as follows: Cytotoxicity against MT-4 cells. It counts as functional, Homo sapiens. The conditions noted are these: Homo sapiens, MT4. The gist of the method:
as §1

Take `Cc1c(Cc2c(F)cccc2F)nc(SC2CCCC2)[nH]c1=O`: a half-maximal effect in the assay with MT4 [1] (EC50) was put at 40 nM. For the same compound, in the assay with MT4 [2], the EC50 (as a rule, the concentration that produces a half-maximal response) came out at 1200 nM. In assay [3], the EC90 (commonly the concentration needed for an effect of 90%) worked out at 40 nM; the EC99 – broadly, the concentration needed for an effect of 99% – was 0.075 µM; the EC99.9 turned out to be 0.15 µM. The compound further registered an EC50 in assay [4] of 80 nM. Also, the Fold resistance in assay [5] is 30. Also, the Selectivity index with MT4 [6] was greater than 2500.
As for `O=C1Nc2ccc(Cl)cc2[C@@](C#CC2CC2)(C(F)(F)F)O1` [EFAVIRENZ], the EC50 in the assay with MT4 [1] is 4 nM; in the assay on MT4 [2], 25 nM. For the same compound, in assay [5], the Fold resistance came to 6.
With `CCC(C)Sc1nc(O)c(C)c(C(C)c2c(F)cccc2F)n1` (stereo not given), the EC50 with MT4 [1] is 20 nM; in the assay with MT4 [2] it was 300 nM; in assay [4], 30 nM. Moreover, the IC50 – broadly, the point on the concentration scale where inhibition reaches its midpoint – in assay [7] was 20 nM. For the same compound, the CC50 (as a rule, the concentration at which the toxic effect on the cells reaches its halfway point) with MT4 [8] was greater than 200000 nM. For the same compound, in assay [5], the Fold resistance worked out at 15. Also, the Selectivity index in the assay on MT4 [6] came out at 6666.
For `CSc1nc(O)c(C)c(C(C)c2c(F)cccc2F)n1` (stereo not given), the EC50 with MT4 [1] was 37 nM; in the assay with MT4 [2], greater than 10000 nM; in assay [4], 40 nM. The IC50 in assay [7] came out at 20 nM. The CC50 with MT4 [8] is greater than 200000 nM. Also, in assay [5], the Fold resistance is greater than 270. For the same compound, the Selectivity index in the assay on MT4 [6] is greater than 5000.
